Measured values of several laboratories.
Each line is one published result; the experiments were not run side by side.
Target: Serine/threonine-protein kinase ULK2 (ULK2, Homo sapiens, UniProt Q8IYT8)
Residues used in one study (Q8IYT8 1-1036): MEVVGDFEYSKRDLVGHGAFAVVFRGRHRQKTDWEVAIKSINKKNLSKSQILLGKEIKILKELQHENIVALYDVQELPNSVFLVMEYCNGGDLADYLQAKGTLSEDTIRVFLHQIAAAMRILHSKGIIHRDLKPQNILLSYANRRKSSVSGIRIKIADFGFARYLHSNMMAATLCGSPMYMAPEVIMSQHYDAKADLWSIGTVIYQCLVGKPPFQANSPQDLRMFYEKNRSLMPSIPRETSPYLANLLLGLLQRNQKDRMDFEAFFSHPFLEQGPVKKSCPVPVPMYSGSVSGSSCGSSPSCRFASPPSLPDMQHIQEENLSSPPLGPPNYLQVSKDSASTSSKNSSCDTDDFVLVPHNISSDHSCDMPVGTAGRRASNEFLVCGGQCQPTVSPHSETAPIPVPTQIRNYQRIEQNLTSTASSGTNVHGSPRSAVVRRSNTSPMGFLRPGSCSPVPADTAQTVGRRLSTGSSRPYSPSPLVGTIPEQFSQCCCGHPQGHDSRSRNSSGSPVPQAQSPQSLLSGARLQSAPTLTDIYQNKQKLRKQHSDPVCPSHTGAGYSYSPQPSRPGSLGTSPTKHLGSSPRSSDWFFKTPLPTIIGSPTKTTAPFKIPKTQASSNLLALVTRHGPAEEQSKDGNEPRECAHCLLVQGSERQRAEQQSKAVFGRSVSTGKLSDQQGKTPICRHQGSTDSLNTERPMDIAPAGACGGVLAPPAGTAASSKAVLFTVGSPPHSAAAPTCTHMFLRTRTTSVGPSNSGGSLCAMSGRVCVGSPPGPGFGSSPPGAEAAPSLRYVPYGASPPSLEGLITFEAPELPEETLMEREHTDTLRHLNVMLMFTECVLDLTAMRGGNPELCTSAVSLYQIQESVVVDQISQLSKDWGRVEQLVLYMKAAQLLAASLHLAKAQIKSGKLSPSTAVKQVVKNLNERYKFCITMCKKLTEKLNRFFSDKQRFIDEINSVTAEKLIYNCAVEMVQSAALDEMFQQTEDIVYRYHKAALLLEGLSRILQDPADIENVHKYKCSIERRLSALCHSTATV

For `FC(F)(F)Oc1cccc(-c2cnc3ccc(-c4ccncc4)nn23)c1`, the remaining binding was 78% (binding; competition with immobilised ligand; 5 µM).
`O=C(O)[C@H]1[C@H](Cn2nnc3ccccc3c2=O)CC[C@@H]1C(=O)c1ccc(OCCC2CCOCC2)cc1` gave a remaining binding of 100% (cell-free assay; competition with immobilised ligand; 1 µM).
`CNC(=O)[C@@H]1CC[C@@H](n2c(-c3ccc4cnccc4c3)nc3ccc(C(=O)NCc4cccc(C(N)=O)c4)cc32)C1` gave a remaining binding of 100% (binding; competition with immobilised ligand; 1 µM).
For `CCOC(=O)c1cc2cc(-c3cc(C(=O)NCc4ccc(C(=O)O)cc4)nn3C)ccc2[nH]1`, the remaining binding was 78% (cell-free assay; competition with immobilised ligand; 0.1 µM).
`C[C@H]1CCN(c2nccc(-c3cnn4ncccc34)n2)C1` gave a remaining binding of 63% (binding; 1 µM).
`O=C(c1ccc(Nc2nccc(-c3cc4ccccc4s3)n2)cc1)N1CCC(N2CCCC2)CC1` gave a remaining binding of 87% (binding; competition with immobilised ligand; 1 µM).
`COCCOc1nc(-c2ccc(Cl)nc2)nc2c1CN(C(=O)c1ncn3ccccc13)CC2` gave a remaining binding of 100% (cell-free assay; competition with immobilised ligand; 0.1 µM).
With `COc1ccnn2ncc(-c3ccnc(N(C)C)n3)c12` the remaining binding was 100% (binding; 1 µM).
`C=CC(=O)N1CCC(C(=O)NCC(=O)N2CCN(c3nc(-c4cnc(N)nc4C(F)F)nc(N4CCOCC4)n3)CC2)CC1` has a remaining binding of 96% (binding; competition with immobilised ligand; 1 µM).
`O=C1CCc2cc(Nc3cc(OC4CCOCC4)c([N+](=O)[O-])cc3Cl)ccc2N1` has a remaining binding of 99% (cell-free assay; competition with immobilised ligand; 1 µM).
`CC1CCCN1c1nccc(-c2cnn3ncccc23)n1` (stereo not shown) has a remaining binding of 74% (binding; 1 µM).
For `C[C@@H]1CN(c2ccc3ncc(-c4ccc5[nH]nc(C6CC6)c5c4)n3n2)C[C@H](C)O1`, the remaining binding was 91% (binding; competition with immobilised ligand; 0.5 µM).
With `CCN1CCN(Cc2ccc(C(=O)Nc3ccc(C)c(Oc4ccc5c(c4)CC(=O)N5)c3)cc2C(F)(F)F)CC1` the remaining binding was 100% (binding; competition with immobilised ligand; 1 µM).
For `COc1ccc2c(c1)O[C@H](c1ccc(OC)c(OC)c1)C[C@@H]2NC(=O)C1(c2ccc3c(c2)OC(F)(F)O3)CC1`, the remaining binding was 100% (cell-free assay; competition with immobilised ligand; 1 µM).
`O=C(c1ccc(Nc2ncc(Cl)c(-c3cc4ccccc4s3)n2)cc1)N1CCC(N2CCCC2)CC1` gave a remaining binding of 35% (binding; competition with immobilised ligand; 1 µM).
For `CN(C)c1nccc(-c2cnc3ncccn23)n1`, the remaining binding was 74% (binding; 1 µM).
